From PubChem
Rows were chosen to be rich in hits. Some 0.77% of all compounds tested hit in one or more screens of this group.
bIAP inh: bovine intestinal alkaline phosphatase inhibitors, primary screen, selectivity assay for TNAP inhibitor project, biochemical, bovine IAP, CDP-star luminescence; alkaline phosphatase, intestinal [Bos taurus]; purified bovine IAP, 30 min; inhibition, % at 20 µM; 190,000 tested, under 10 active;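 active = over 50% inhibition of intestinal alkaline phosphatase at 20 µM in the single-dose screen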
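Assay system: bovine IAP enzyme; medium: DEA buffer 100 mM, pH 9.8, with MgCl2 1.0 mM, ZnCl2 0.02 mM; doses: 20 µM single dose; incubation: enzyme reaction for 30 min at room temperature; detection: CDP-star luminescence signal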
mIAP block: inhibitors of mouse IAP, primary screen, biochemical, luminescence, uHTS; inhibition, % at 10 µM; purified mouse IAP, CDP-Star luminescence, 30 min; intestinal alkaline phosphatase [Mus musculus]; hit rate 0.2% among 330,000;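 active = inhibition of at least 40% at 10 µM in the primary screen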
hIAP inh: human IAP inhibitors, primary screen, biochemical, luminescence, uHTS. inhibition, % at 10 µM. hit rate 0.12% among 330,000. purified IAP, CDP-Star luminescence, 30 min;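 active = inhibition reaching a set limit with compound at 10 µM in the primary screen, cut at about 35% in these data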
Target sequence (P09923 whole entry, looked up): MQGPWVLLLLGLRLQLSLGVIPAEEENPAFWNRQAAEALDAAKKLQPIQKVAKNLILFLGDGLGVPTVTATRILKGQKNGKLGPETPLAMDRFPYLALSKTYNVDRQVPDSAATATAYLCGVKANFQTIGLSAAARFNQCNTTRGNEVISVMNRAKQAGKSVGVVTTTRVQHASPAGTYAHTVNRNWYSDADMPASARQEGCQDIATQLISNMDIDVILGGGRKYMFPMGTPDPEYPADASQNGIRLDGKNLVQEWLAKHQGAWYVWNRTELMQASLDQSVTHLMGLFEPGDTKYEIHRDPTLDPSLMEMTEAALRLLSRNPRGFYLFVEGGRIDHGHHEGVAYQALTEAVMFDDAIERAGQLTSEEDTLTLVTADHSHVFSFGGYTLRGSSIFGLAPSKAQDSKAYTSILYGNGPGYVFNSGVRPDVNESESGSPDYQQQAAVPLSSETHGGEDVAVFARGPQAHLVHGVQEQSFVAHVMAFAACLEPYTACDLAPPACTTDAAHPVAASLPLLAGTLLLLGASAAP
hIAP act: human IAP activators, primary screen, biochemical, luminescence, uHTS; Intestinal-type alkaline phosphatase (Homo sapiens), P09923; AID 2524, 2010; hit rate 0.16% among 330,000; activation factor at 10 µM; purified human IAP, CDP-Star luminescence, 30 min; active compounds read high; 1 = vehicle-only enzyme, 0 = enzyme-free background;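 active = activation factor of the enzyme at least 2-fold when tested at 20 µM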
bIAP activator: bovine intestinal alkaline phosphatase activators, primary screen, biochemical, bovine IAP, CDP-star luminescence; alkaline phosphatase, intestinal [Bos taurus]; hit rate 0.17% among 200,000; AID 1016, 2008; purified bovine IAP, 30 min; active compounds read high; fold of DMSO-control signal, blank-subtracted; activation factor at 20 µM;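 active = activation factor of 2 or more at 20 µM, a signal rise over negative controls twice the positive control's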
mIAP activ: activators of mouse IAP, primary screen, biochemical, luminescence, uHTS | muIAP, CDP-Star luminescence, 30 min; active compounds read high; 1 = vehicle-only enzyme signal, 0 = enzyme-free wells | activation factor at 10 µM | hit rate 0.24% among 330,000;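 active = activation factor of at least 2 at 20 µM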
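System: Mouse IAP enzyme | Also added: CDP-Star substrate | Dosing: Compounds dispensed in DMSO | Schedule: 30 min enzyme-substrate-compound incubation at room temperature | Technique: Chemiluminescence readout | Control set: DMSO-only wells and no-enzyme negative control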
hIAP act conf: human IAP activators, confirmation, biochemical, luminescence, single concentration, uHTS hits | purified IAP, CDP-Star luminescence, 30 min; active compounds read low | shares compounds with hIAP act | AID 434926, 2010 | activation (%Activity, negative = activation), % at 8.3 µM | hit rate 10% among 880;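 active = at least twofold enzyme activation in any of six single-dose repeats, which the averaged readout prints as negative percent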
mIAP inh conf: inhibitors of mouse IAP, confirmation, biochemical, luminescence, single concentration | shares compounds with mIAP block | purified mouse IAP, CDP-Star luminescence, 30 min | inhibition, % at 10 µM | hit rate 4.7% among 11,000;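 active = inhibition of at least 40% at 10 µM in either of the two replicates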
Of the large screens only hits and unclear results are named; the others gave an inactive call (follow-up assays come after a bar, where shown).

C#CCOCCOCCOCCNc1nc(N2CCOCC2)nc(N2CCN(C(=O)[C@H]([C@@H](C)CC)n3cc(CCCN=C(N)N)nn3)CC2)n1	none
O=C(NN=C1CCCC1)c1sc2ccccc2c1Cl	none
Cc1ccc(N2CSC3=C(C#N)C(c4cccs4)CC(=O)N3C2)cc1 (configuration not stated)	mIAP block 46.4 | mIAP inh conf 46.1
CCn1nc(C)c(CN2CCC(C(=O)Nc3cccc(-c4cccc(F)c4)c3)CC2)c1C	hIAP act 6.14, mIAP activ 4.87 (no result: bIAP inh, bIAP activator) | hIAP act conf inactive | mIAP inh conf inactive
CC(C)Oc1ccc(CNC(=O)Oc2ccccc2)cc1	none (no result: bIAP inh, bIAP activator)
CCCNC(=O)c1ccc2c(=O)n(Cc3ccco3)c(=S)[nH]c2c1	mIAP block 64 | mIAP inh conf 66
S=C(NNc1ccc2ccccc2c1)NC1CCCCC1	none
O=C(O)/C=C\c1cc2c(cc1[N+](=O)[O-])OCO2	mIAP block 42 (no result: bIAP inh, bIAP activator) | mIAP inh conf 45
O=c1cc(-c2ccc(O)cc2)oc2cc(O)c(C3OC(CO)C(O)C(O)C3O)c(O)c12 (configuration not stated)	mIAP block 50 | mIAP inh conf 47
Cc1ccc(NC(=O)C2CC(=O)n3c(nc4ccccc43)N2)cc1C (configuration not stated)	hIAP act 2.15, mIAP activ 3.51 (no result: bIAP inh, bIAP activator) | hIAP act conf inactive | mIAP inh conf inactive
Cc1cccc(OCC(=O)Nc2ccncc2)c1C	none (no result: bIAP inh, bIAP activator)
O=C1/C(=C/C=C/c2ccco2)SC(=S)N1c1ccc(O)cc1	mIAP block 80 (no result: bIAP inh, bIAP activator) | mIAP inh conf 77
N#C/C(=C/c1ccco1)C(N)=S	mIAP block 47.0 (no result: bIAP inh, bIAP activator) | mIAP inh conf 56.5
COc1cc(/C=C/C(O)=C/C(=O)/C=C/c2ccc(O)cc2)ccc1O	mIAP block 52.6, hIAP inh 35.4 (no result: bIAP inh, bIAP activator) | hIAP act conf inactive | mIAP inh conf 47.5
COc1ccc(NC(=O)Nc2ccc3c(c2)N(C)C(=O)CS3)cc1Cl	none
Nc1ncnc2oc(-c3ccco3)c(-c3ccco3)c12	mIAP block 71.4 | mIAP inh conf 74.6
COC(=O)/C=c1/s/c(=C(/C#N)C(=O)N2CCCCC2)n(-c2ccccc2)c1=O	none
S=C(NCc1ccc(Cl)cc1Cl)NC1CCCCC1	mIAP activ 5.41 | mIAP inh conf inactive
CCc1cccc(CC)c1NC(=O)CN1C2CCCC1CC(NC(=O)Nc1cccc(OC)c1)C2 (configuration not stated)	mIAP activ 2.75 | mIAP inh conf inactive
O=C(CN1C(=O)c2ccccc2S1(=O)=O)c1ccc(O)c(O)c1	mIAP block 52.7 (no result: bIAP inh, bIAP activator) | mIAP inh conf 57.1
O=C(Nc1cccc(-c2cccc(Cl)c2)c1)C1CCN(CC2CCOC2)CC1 (configuration not stated)	hIAP act 4.11, mIAP activ 3.02 (no result: bIAP inh, bIAP activator) | hIAP act conf inactive | mIAP inh conf inactive
COc1ccc(NC(=O)c2cc(-c3cc(Cl)ccc3O)n[nH]2)c(OC)c1	none (no result: bIAP inh, bIAP activator)
COc1cc(C[C@@H](C)[C@@H](C)Cc2ccc(O)c(OC)c2)ccc1O	none (no result: bIAP inh, bIAP activator)
CCC(C)N(C(=O)COC(=O)c1cc([N+](=O)[O-])ccc1N)C1CCS(=O)(=O)C1 (configuration not stated)	none (no result: bIAP inh, bIAP activator)
O=C(COC(=O)/C=C/c1ccc([N+](=O)[O-])cc1)NCc1cccs1	none (no result: bIAP inh, bIAP activator)
O=c1ccc2cc3c([nH]c4ccc(Br)cc43)oc-2c1O	mIAP block 47.6 | mIAP inh conf 44.1
COc1ccc(OC)c(NC(=O)c2cc(-c3cc(C)cc(C)c3O)n[nH]2)c1	none (no result: bIAP inh, bIAP activator)
NNC(=S)Nc1ccc(S(=O)(=O)N2CCOCC2)cc1	none (no result: bIAP inh, bIAP activator)
O=C(CSc1ncnc2nc[nH]c12)Nc1nnc(SCc2ccc(Cl)c(Cl)c2)s1	none
O=C(Nc1nc(-c2ccccc2)cs1)Nc1ccc(F)cc1F	none
CCCCC1NC(=S)N(C2CCCCC2)C1=O (configuration not stated)	none
O=C(Nc1ccc(F)cc1F)Nc1ccc(F)cc1F	none
O=C(N/N=C/c1ccc(O)c(O)c1O)/C(=C/c1ccc([N+](=O)[O-])cc1)NC(=O)c1ccccc1	mIAP block 55 | mIAP inh conf 60
CN=c1scc(-c2ccco2)n1/N=C/c1ccc(O)c(O)c1	mIAP block 54.8, hIAP inh 35.4 | hIAP act conf inactive | mIAP inh conf 62.8
O=C(CN1C(=O)c2cccnc2Oc2ccc(Cl)cc21)NC1CCCCC1	none (no result: bIAP inh, bIAP activator)
CC(C)CCN1CCN(C2CCN(c3ccccc3)CC2)CC1CCO (configuration not stated)	none
COc1ccc(NC(=S)NCc2ccc3c(c2)OCO3)cc1	none
CCN(CC)S(=O)(=O)c1ccc(OC)c(NC(=O)CSc2cc(C)ccc2C)c1	none
O=C(CNC(=O)c1sc2ccccc2c1Cl)NCc1cccc(C(F)(F)F)c1	none (no result: bIAP inh, bIAP activator)
O=c1c(O[C@@H]2O[C@H](CO)[C@@H](O)[C@H](O)[C@H]2O)c(-c2ccc(O)c(O)c2)oc2cc(O)cc(O)c12	mIAP block 54.9, hIAP inh 57.3 | hIAP act conf inactive | mIAP inh conf 57.9
C#CCOCCOCCOCCNc1nc(N2CCOCC2)nc(N2CCN(C(=O)CCCCCCCCCCNC(=O)[C@H]([C@@H](C)CC)n3cc(CCCCN=C(N)N)nn3)CC2)n1	mIAP activ 2.5 (no result: bIAP inh, bIAP activator) | mIAP inh conf inactive
